Results: ChEMBL document CHEMBL3797090, “One-pot synthesis of 1,4-dihydroxy-2-((E)-1-hydroxy-4-phenylbut-3-enyl)anthracene-9,10-diones as novel shikonin analogs and evaluation of their antiproliferative activities” (Bioorg Med Chem Lett, 2016)

Tests used:
HeLa [1] = test: Cytotoxicity against human HeLa cells assessed as reduction in cell growth after 72 hrs by cell titer glo assay; type: functional, cell-based
[2] = Cytotoxicity against human MCF10 cells assessed as cell viability at 33.3 uM after 72 hrs by cell titer glo assay; type: cell-based; settings: read-out: Activity
Outline: (§1)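 The highest concentration tested was 33.3 μM, in a series running down to 0.0152 μM. Results came from three independent experiments.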

MDA-MB-231 [3] = test: Cytotoxicity against human MDA-MB-231 cells assessed as cell viability at 33.3 uM after 72 hrs by cell titer glo assay; type: functional; settings: MDA-MB-231, 72 h, read-out: Activity; outline: as §1
[4] = Cytotoxicity against human MIAPaCa2 cells assessed as cell viability at 33.3 uM after 72 hrs by cell titer glo assay; type: functional; settings: MIA PaCa-2, 72 h, read-out: Activity; outline: as §1
MCF7 [5] = test: Cytotoxicity against human MCF7 cells assessed as cell viability at 33.3 uM after 72 hrs by cell titer glo assay; type: functional; settings: MCF7, 72 h, read-out: Activity; outline: as §1
HeLa [6] = test: Cytotoxicity against human HeLa cells assessed as cell viability at 33.3 uM after 72 hrs by cell titer glo assay; type: functional; settings: read-out: Activity; outline: as §1
MDA-MB-231 [7] = test: Cytotoxicity against human MDA-MB-231 cells assessed as reduction in cell growth after 72 hrs by cell titer glo assay; type: functional, cell-based; settings: MDA-MB-231, 72 h
Outline: (§2)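 IC50, the concentration giving 50% inhibition of cell growth, was read from plots of inhibition against concentration. Values were calculated from three independent experiments.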

[8] = Cytotoxicity against human MIAPaCa2 cells assessed as reduction in cell growth after 72 hrs by cell titer glo assay; type: functional, cell-based; settings: MIA PaCa-2, 72 h
MCF7 [9] = test: Cytotoxicity against human MCF7 cells assessed as reduction in cell growth after 72 hrs by cell titer glo assay; type: functional, cell-based; settings: MCF7, 72 h; outline: as §2
MCF10 = test: Cytotoxicity against human MCF10 cells assessed as reduction in cell growth after 72 hrs by cell titer glo assay; type: cell-based; settings: MCF10, 72 h
Outline: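 Non-tumour mammary epithelial cells exposed to an 8-point series (33.3, 11.1, 3.7, 1.23, 0.41, 0.137, 0.0457, 0.0152 μM). IC50 is the concentration giving 50% growth inhibition, read from the plot of inhibition against concentration and calculated from three independent experiments.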

Structure (SMILES)	IC50 (HeLa [1])	viability at 72 h, 33.3 µM [2]	viability at 33.3 µM (MDA-MB-231 [3])	viability at 33.3 µM [4]	viability at 33.3 µM (MCF7 [5])	viability at 33.3 µM (HeLa [6])	IC50 (MDA-MB-231 [7])	IC50 [8]	IC50 (MCF7 [9])	IC50 (MCF10)
Cc1ccc(/C=C/CC(O)c2cc(O)c3c(c2O)C(=O)c2ccccc2C3=O)cc1 (stereo unspecified)	29 µM	> 50%	> 50%	> 50%	> 50%					
O=C1c2ccccc2C(=O)c2c(O)c(C(O)C/C=C/c3ccc(Br)cc3)cc(O)c21 (stereo unspecified)		> 50%	> 50%	> 50%	> 50%	> 50%				
O=C1C2=C(C(=O)c3ccccc31)C(O)C1=C(O)CC(c3ccccc3)C1=C2O (stereo unspecified)	29.2 µM	> 50%			> 50%		28.8 µM	27.7 µM		
O=C1c2ccccc2C(=O)c2c(O)c(C(O)C/C=C/c3ccccc3Cl)cc(O)c21 (stereo unspecified)	27.2 µM	> 50%		> 50%					31.5 µM	
O=C1c2ccccc2C(=O)c2c(O)c(C(O)C/C=C/c3ccccc3)cc(O)c21 (stereo unspecified)	18.6 µM	> 50%	> 50%	> 50%	> 50%					
O=C1c2ccccc2C(=O)c2c(O)c(C(O)C/C=C/c3ccccc3Br)cc(O)c21 (stereo unspecified)	25.6 µM	> 50%					30.7 µM	27.1 µM	31.1 µM	
O=C1c2ccccc2C(=O)c2c(O)c(C(O)C/C=C/c3ccc(Cl)cc3)cc(O)c21 (stereo unspecified)	27.4 µM	> 50%					28.5 µM	27.4 µM	32.3 µM	
O=C1c2ccccc2C(=O)c2c(O)c(C(O)C/C=C/c3ccccc3F)cc(O)c21 (stereo unspecified)	28.7 µM	> 50%			> 50%		29.2 µM	27.3 µM		
O=C1c2ccccc2C(=O)c2c(O)c(C(O)C/C=C/c3cccc(Br)c3)cc(O)c21 (stereo unspecified)	29.1 µM	> 50%	> 50%					27.6 µM	31.7 µM	
O=C1c2ccccc2C(=O)c2c(O)c(C(O)C/C=C/c3cccc(F)c3)cc(O)c21 (stereo unspecified)	25.2 µM	> 50%					26.5 µM	26.3 µM	32.1 µM	
COc1ccccc1/C=C/CC(O)c1cc(O)c2c(c1O)C(=O)c1ccccc1C2=O (stereo unspecified)	29 µM	> 50%	> 50%	> 50%	> 50%					
COc1cccc2c1C(=O)c1c(O)c3c(c(O)c1C2=O)C[C@@](O)(C(=O)CO)C[C@@H]3O[C@H]1C[C@H](N)[C@H](O)[C@H](C)O1 [DOXORUBICIN]							0.16 µM			0.16 µM
Cc1cccc(/C=C/CC(O)c2cc(O)c3c(c2O)C(=O)c2ccccc2C3=O)c1 (stereo unspecified)	27.2 µM	> 50%	> 50%					28.5 µM	32.8 µM	
Cc1ccccc1/C=C/CC(O)c1cc(O)c2c(c1O)C(=O)c1ccccc1C2=O (stereo unspecified)	28.3 µM	> 50%	> 50%					26.1 µM	32.8 µM	
CC(C)=CC[C@@H](O)C1=CC(=O)c2c(O)ccc(O)c2C1=O [SHIKONIN]	6.42 µM						3.94 µM	0.04 µM	5.49 µM	4.56 µM
COc1ccc(/C=C/CC(O)c2cc(O)c3c(c2O)C(=O)c2ccccc2C3=O)cc1 (stereo unspecified)	24.1 µM	> 50%					26.9 µM	26.3 µM	32.8 µM	
COc1cccc(/C=C/CC(O)c2cc(O)c3c(c2O)C(=O)c2ccccc2C3=O)c1 (stereo unspecified)	28 µM	> 50%	> 50%		> 50%			27.1 µM		
O=C1c2ccccc2C(=O)c2c(O)c(C(O)C/C=C/c3cccc(Cl)c3)cc(O)c21 (stereo unspecified)	25.8 µM	> 50%					31.2 µM	26.4 µM	32.2 µM	
O=C1c2ccccc2C(=O)c2c(O)c(C(O)C/C=C/c3ccc(F)cc3)cc(O)c21 (stereo unspecified)	32.9 µM	> 50%					28 µM	23.2 µM	28.5 µM	
